One may read the ED50 as the midpoint of the dose-response relation. A high value points to weaker potency.

In brackets after ≈: the same amount, converted by molar mass.

The subject of one assay is Collinsella aerofaciens. In words: In vitro antimicrobial activity against anaerobic bacteria eubacterium aerofaciens 1235. The format is functional.
For assay [1], the system named is Mus musculus. In words: Peripheral plasma levels in mice after oral administration of 100 mg/kg dose for 4 hr. The format is functional, organism-based. More on the design: dose 100 mg/kg. The method, boiled down:
(§1)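 Mice were given the compound orally and sampled for peripheral plasma at each time point. Plasma was assayed microbiologically against Micrococcus luteus seeded in Antibiotic Medium 1. Inhibition zone sizes were read, and concentrations were calculated from each compound's own standard curve. Each value is the mean of five mice per time point.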

Assay [2] relates to Mus musculus. In words: Peripheral plasma levels in mice after oral administration of 50 mg/kg dose for 1 hr. The format is functional, organism-based. Also noted: dose 50 mg/kg. In outline: as §1
Assay [3] concerns Mus musculus. In words: Peripheral plasma levels in mice after oral administration of 100 mg/kg dose for 2 hr. It is filed as functional, organism-based. Also noted: dose 100 mg/kg. The method, boiled down: as §1
A further assay relates to Cutibacterium acnes. In words: In vitro antimicrobial activity against anaerobic bacteria propionibacterium acnes 79. The format is functional.
A further assay has as its system Enterococcus faecium. In words: In vitro antimicrobial activity against Streptococcus faecium X66. The format is functional, streptococcus fae-cium.
The subject of assay [4] is Streptococcus pyogenes. In words: In vivo effective dose against experimental infections in rodent caused by Streptococcus pyogenes C203 when administered sc. It is filed as functional.
The subject of another assay is Clostridium septicum. In words: In vitro antimicrobial activity against anaerobic bacteria clostridium septicum 1128. It is filed as functional.
A further assay concerns Haemophilus influenzae. In words: In vitro antimicrobial activity against Haemophilus influenzae. It is filed as functional.
For assay [5], the system named is Mus musculus. In words: Peripheral plasma levels in mice after oral administration of 50 mg/kg dose for 2 hr. It is filed as functional, organism-based. Also noted: dose 50 mg/kg. In outline: as §1
The subject of assay [6] is Bacteroides thetaiotaomicron. In words: In vitro antimicrobial activity against anaerobic bacteria bacteroides thetaiotaomicron 1438. It is filed as functional.
For assay [7], the system named is Mus musculus. In words: Peripheral plasma levels in mice after oral administration of 100 mg/kg dose for 0.5 hr. Also noted: dose 100 mg/kg. The format is functional, organism-based. The method, boiled down:
as §1

A further assay has as its system Eikenella corrodens. In words: In vitro antimicrobial activity against anaerobic bacteria bacteroides corrodens 1874. It is filed as functional.
For another assay, the system named is Fusobacterium. In words: In vitro antimicrobial activity against anaerobic bacteria fusobacterium symbiosum 1470. The format is functional.
The test system of a further assay is Clostridioides difficile. In words: In vitro antimicrobial activity against anaerobic bacteria Clostridium difficile 2994. It is filed as functional.
Assay [8] concerns Prevotella melaninogenica. In words: In vitro antimicrobial activity against anaerobic bacteria bacteroides melaninogenicus 2736. It is filed as functional.
Assay [9] has as its system Mus musculus. In words: Peripheral plasma levels in mice after oral administration of 100 mg/kg dose for 0.25 hr. It is filed as functional, organism-based. More on the design: dose 100 mg/kg. The method, boiled down: as §1
A further assay concerns Clostridium perfringens. In words: In vitro antimicrobial activity against anaerobic bacteria clostridium perfringens 81,. It is filed as functional.
A further assay deals with Chlamydia trachomatis. In words: In vitro antimicrobial activity against chlamydia trachomatis. The format is functional.
Assay [10] has as its system Bacteroides fragilis. In words: In vitro antimicrobial activity against anaerobic bacteria bacteroides fragilis 111. The format is functional.
A further assay relates to Streptococcus pneumoniae. In words: In vitro antimicrobial activity against Streptococcus pneumoniae. The format is functional.
The next assay has as its system Staphylococcus aureus. In words: In vitro antimicrobial activity against Staphylococcus aureus X1. It is filed as functional.
The subject of assay [11] is Fusobacterium necrophorum. In words: In vitro antimicrobial activity against anaerobic bacteria usobacterium necrophorum 6054A. It is filed as functional.
Assay [12] deals with Peptostreptococcus anaerobius. In words: In vitro antimicrobial activity against anaerobic bacteria eubacterium peptostreptococcus anaerobius 1428,. It is filed as functional.
Assay [13] deals with Mus musculus. In words: Peripheral plasma levels in mice after oral administration of 100 mg/kg dose for 1 hr. More on the design: dose 100 mg/kg. It is filed as functional, organism-based. In outline: as §1
Assay [14] concerns Staphylococcus epidermidis. In words: In vitro antimicrobial activity against Staphylococcus epidermidis EPI1. The format is functional.
For assay [15], the system named is Bacteroides fragilis. In words: In vitro antimicrobial activity against anaerobic bacteria bacteroides fragilis 1936B,. The format is functional.
Assay [16] concerns Mus musculus. In words: Peripheral plasma levels in mice after oral administration of 50 mg/kg dose for 0.25 hr. More on the design: dose 50 mg/kg. It is filed as functional, organism-based. In outline: as §1
For assay [17], the system named is Prevotella melaninogenica. In words: In vitro antimicrobial activity against anaerobic bacteria bacteroides melaninogenicus 1856,. It is filed as functional.
The subject of another assay is Phocaeicola vulgatus. In words: In vitro antimicrobial activity against anaerobic bacteria bacteroides vulgatus 1211. It is filed as functional.
The subject of assay [18] is Peptoniphilus asaccharolyticus. In words: In vitro antimicrobial activity against anaerobic bacteria peptococcus asaccharolyticus 1302. It is filed as functional.
A further assay relates to Anaerococcus prevotii. In words: In vitro antimicrobial activity against anaerobic bacteria peptococcus prevoti 1281. It is filed as functional.
Assay [19] in a line: In vitro antimicrobial activity against anaerobic bacteria peptostreptococcus intermedius 1264. It is filed as functional.
For assay [20], the system named is Streptococcus pyogenes. In words: In vitro antimicrobial activity against Streptococcus pyogenes C203. The format is functional.
Assay [21] has as its system Bacteroides fragilis. In words: In vitro antimicrobial activity against anaerobic bacteria bacteroides fragilis 1877. It is filed as functional.
Assay [22] has as its system Mus musculus. In words: Peripheral plasma levels in mice after oral administration of 50 mg/kg dose for 0.5 hr. It is filed as functional, organism-based. More on the design: dose 50 mg/kg. The method, boiled down: as §1
The test system of assay [23] is Streptococcus pyogenes. In words: Activity against Streptococcus pyogenes C203 when administered orally. The format is functional. As to conditions: po. In outline: (§2)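 Mouse protection test: infected mice were dosed twice, at 1 and 5 h postinfection, either subcutaneously or orally. […] The result is expressed as ED50 in mg/kg × 2.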
The test system of assay [24] is Streptococcus pyogenes. In words: Antimicrobial activity against Streptococcus pyogenes C203. The format is functional.
In assay [25] the test system is Streptococcus pyogenes. In words: Activity against Streptococcus pyogenes C203 when administered sc. The format is functional. The method, boiled down:
as §2

With `CC[C@H]1OC(=O)C[C@@H](O)[C@H](C)[C@@H](O[C@@H]2O[C@H](C)[C@@H](O[C@H]3C[C@@](C)(O)[C@@H](O)[C@H](C)O3)[C@H](N(C)C)[C@H]2O)[C@@H](CCCl)C[C@@H](C)C(=O)/C=C/C(C)=C/[C@@H]1CO[C@@H]1O[C@H](C)[C@@H](O)[C@@H](OC)[C@H]1OC`, the MIC in the assay with Collinsella aerofaciens is 64 µg/mL (≈ 68.3 µM); with Cutibacterium acnes it was > 128 µg/mL; in the assay on Enterococcus faecium it was > 128 µg/mL; against Clostridium septicum, < 0.5 µg/mL; against Haemophilus influenzae, > 128 µg/mL; in assay [6], 2 µg/mL (≈ 2.14 µM). The MIC was 4 µg/mL (≈ 4.27 µM) in the assay on Eikenella corrodens; 4 µg/mL (≈ 4.27 µM) in the assay with Fusobacterium; < 0.5 µg/mL with Clostridioides difficile; 2 µg/mL (≈ 2.14 µM) in assay [8]; < 0.5 µg/mL with Clostridium perfringens; 1 µg/mL (≈ 1.07 µM) in the assay with Chlamydia trachomatis. The MIC was 8 µg/mL (≈ 8.54 µM) against Bacteroides fragilis [10]; 32 µg/mL (≈ 34.2 µM) in the assay with Streptococcus pneumoniae; 1 µg/mL (≈ 1.07 µM) with Staphylococcus aureus; > 128 µg/mL in [11]; 4 µg/mL (≈ 4.27 µM) in [12]; 1 µg/mL (≈ 1.07 µM) in assay [14]. Also, the MIC was determined as 4 µg/mL (≈ 4.27 µM) with Bacteroides fragilis [15]; 2 µg/mL (≈ 2.14 µM) in [17]; 1 µg/mL (≈ 1.07 µM) in the assay with Phocaeicola vulgatus; 32 µg/mL (≈ 34.2 µM) in assay [18]; 8 µg/mL (≈ 8.54 µM) with Anaerococcus prevotii; 64 µg/mL (≈ 68.3 µM) in assay [19]. Also, the MIC against Streptococcus pyogenes [20] was found to be 2 µg/mL (≈ 2.14 µM); against Bacteroides fragilis [21], 4 µg/mL (≈ 4.27 µM). Besides, the Concentration came out at 0.4 µg/mL in the assay on Mus musculus [1]; 0.9 µg/mL in the assay with Mus musculus [2]; 1.3 µg/mL in the assay on Mus musculus [3]; 0.5 µg/mL in the assay with Mus musculus [5]; 8.8 µg/mL with Mus musculus [7]; 10 µg/mL in the assay on Mus musculus [9]. The Concentration in the assay with Mus musculus [13] is 3 µg/mL; with Mus musculus [16] it was 1.9 µg/mL; with Mus musculus [22] it was 1.9 µg/mL. Moreover, the ED50 with Streptococcus pyogenes [4] is > 6.3 mg/kg.
`CC[C@H]1OC(=O)C[C@@H](O)[C@H](C)[C@@H](O[C@@H]2O[C@H](C)[C@@H](O[C@H]3C[C@@](C)(O)[C@@H](O)[C@H](C)O3)[C@H](N(C)C)[C@H]2OC(C)=O)[C@@H](CCOc2ccccc2)C[C@@H](C)C(=O)/C=C/C(C)=C/[C@@H]1CO[C@@H]1O[C@H](C)[C@@H](O)[C@@H](OC)[C@H]1OC`: the figures for the ED50 in the assay with Streptococcus pyogenes [23] and in the assay with Streptococcus pyogenes [25] were 76.5 mg/kg and > 10 mg/kg, respectively. Moreover, the MIC in the assay with Streptococcus pyogenes [24] amounted to 4 µg/mL (≈ 3.86 µM).
The corresponding values for `CC[C@H]1OC(=O)C[C@@H](O)[C@H](C)[C@@H](O[C@@H]2O[C@H](C)[C@@H](OC(C)=O)[C@H](N(C)C)[C@H]2OC(C)=O)[C@@H](CCOc2ccccc2)C[C@@H](C)C(=O)/C=C/C(C)=C/[C@@H]1CO[C@@H]1O[C@H](C)[C@@H](O)[C@@H](OC)[C@H]1OC` are 16 mg/kg, 2.9 mg/kg and 0.5 µg/mL (≈ 0.535 µM).

For the origin of these results see ChEMBL document CHEMBL1124186, “Synthesis and evaluation of tylosin-related macrolides modified at the aldehyde function: a new series of orally effective antibiotics” (1988).
